Converted amounts (≈) assume the structure as drawn.
Columns and labels:
[1] = Inhibition of Escherichia coli UPPS-mediated condensation of FPP with IPP by spectrophotometric analysis
Method in brief: (§1)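 Continuous spectrophotometric assay of FPP + IPP condensation by purified recombinant UPPS (EcUPPS or SaUPPS): 350 μM IPP, 35 μM FPP, 400 μM MESG to follow PPi release, 20 mM Tris·HCl pH 7.5, 0.01% v/v Triton X-100, 1 mM MgCl2.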

[2] = Inhibition of Staphylococcus aureus UPPS-mediated condensation of FPP with IPP by spectrophotometric analysis; method in brief: as §1
Bacillus subtilis [3] = test: Antibacterial activity against Bacillus subtilis subsp. subtilis ATCC 6051 after 12 to 16 hrs by broth dilution method; assay type: functional, organism-based
Method in brief: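 Microbroth dilution: 16 h LB culture diluted 50-fold, grown to OD600 ∼0.4, diluted 500-fold into LB and plated. Compound serially diluted from 0.5 mM; incubation 12–16 h at 37 °C; growth read as absorbance at 570 nm. IC50 by nonlinear regression, averaged over two independent experiments.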

Escherichia coli [4] = test: Antibacterial activity against Escherichia coli ATCC 29425 after 3 hrs by MTT assay; assay type: functional, organism-based; settings: ATCC 29425, 3 h
Method in brief: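 Overnight (16 h) culture diluted 50-fold into LB, grown to OD600 ∼0.4, then diluted 500-fold and plated. Compound 2-fold serial dilutions from 0.3 mM; 3 h at 37 °C to mid-exponential phase. Viability read by MTT (2–4 h, then detergent 2 h at 23 °C in dark), absorbance 570 nm. IC50 by nonlinear regression, mean of two independent experiments.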

Saccharomyces cerevisiae = test: Toxicity in Saccharomyces cerevisiae ATCC 208352 after 36 hrs by broth dilution method; assay type: organism-based; settings: ATCC 208352, 36 h
Method in brief: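 Yeast growth inhibition run in YPD medium: inoculum prepared by 50-fold dilution, growth to OD600 ∼0.4, then 500-fold dilution. Compound serially diluted from 0.5 mM; plates held 36 h at 37 °C; absorbance at 570 nm. IC50 by nonlinear regression, mean of two independent experiments.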

Bacillus subtilis [5] = test: Antibacterial activity against Bacillus subtilis 168 after 16 hrs by microbroth dilution method; assay type: functional; settings: subsp. subtilis str. 168, 16 h
Method in brief: (§2)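 Stationary-phase cultures grown in LB broth at 37 °C, adjusted to OD600 0.016 in LB, then added to 96-well plates. 2-fold dilutions from 0.25 to 64 μg mL–1, with kanamycin (1–32 μg mL–1) and DMSO as controls. Incubated covered at 37 °C for 16 h with shaking. MIC taken as the lowest concentration suppressing at least 99% of growth, judged by turbidity.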

Bacillus anthracis [6] = test: Antibacterial activity against Bacillus anthracis Sterne after 16 hrs by microbroth dilution method; assay type: functional
Staphylococcus aureus = test: Antibacterial activity against methicillin-resistant Staphylococcus aureus USA300 after 16 hrs by microbroth dilution method; assay type: functional; settings: USA300, 16 h
Method in brief: (§3)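 Stationary-phase cultures grown in brain–heart infusion medium at 37 °C, adjusted to OD600 0.016 in BHI, then plated. 2-fold dilutions from 0.25 to 64 μg mL–1 with DMSO as vehicle control. Kanamycin (1–32 μg mL–1) was the control for L. monocytogenes and gentamycin (1–64 μg mL–1) for S. aureus and E. faecalis. Incubated covered at 37 °C for 16 h with shaking. MIC was the concentration giving at least 99% growth suppression by turbidity.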

Enterococcus faecalis [7] = test: Antibacterial activity against vancomycin-resistant Enterococcus faecalis U503 after 16 hrs by microbroth dilution method; assay type: functional; settings: U503, 16 h; method in brief: as §3
Listeria monocytogenes = test: Antibacterial activity against Listeria monocytogenes 4b F2365 after 16 hrs by microbroth dilution method; assay type: functional; settings: 4b F2365, 16 h; method in brief: as §3
Pseudomonas putida = test: Antibacterial activity against Pseudomonas putida after 16 hrs by microbroth dilution method; assay type: functional; method in brief: as §2
Escherichia coli [8] = test: Antibacterial activity against Escherichia coli MC4100 after 16 hrs by microbroth dilution method; assay type: functional; settings: MC4100, 16 h; method in brief: as §2
Enterococcus faecalis [9] = test: Antibacterial activity against vancomycin-resistant Enterococcus faecalis U503 after 16 hrs by microbroth dilution method in presence of vancomycin; assay type: functional; settings: U503, 16 h
Bacillus anthracis [10] = test: Antibacterial activity against Bacillus anthracis Sterne after 16 hrs by microbroth dilution method in presence of ampicillin; assay type: functional

| SMILES | IC50 [1] [µM] | IC50 [2] [µM] | IC50 (Bacillus subtilis [3]) [µM] | IC50 (Escherichia coli [4]) [µM] | IC50 (Saccharomyces cerevisiae) [µM] | MIC (Bacillus subtilis [5]) [µg/mL] | MIC (Bacillus anthracis [6]) [µg/mL] | MIC (Staphylococcus aureus) [µg/mL] | MIC (Enterococcus faecalis [7]) [µg/mL] | MIC (Listeria monocytogenes) [µg/mL] | MIC (Pseudomonas putida) [µg/mL] | MIC (Escherichia coli [8]) [µg/mL] | MIC (Enterococcus faecalis [9]) [µg/mL] | MIC (Bacillus anthracis [10]) [µg/mL] |
| --- | --- | --- | --- | --- | --- | --- | --- | --- | --- | --- | --- | --- | --- | --- |
| O=C(O)c1ccc(N2C(=O)/C(=C/c3ccc(Br)cc3)SC2=S)cc1 | > 200 | 170 | > 200 | > 200 | > 200 |  |  |  |  |  |  |  |  |  |
| CCN1C(=O)/C(=C/c2ccc(OCC(=O)O)cc2)SC1=S | > 100 | > 100 | > 200 | > 200 | > 200 |  |  |  |  |  |  |  |  |  |
| O=C(O)CCN1C(=O)/C(=C/c2ccc(-c3ccc(Cl)cc3Cl)o2)SC1=S | 2.1 | 2.4 | 0.43 | > 200 | 180 | 0.125 (≈ 0.292 µM) | 0.25 (≈ 0.584 µM) | 4 (≈ 9.34 µM) | 4 (≈ 9.34 µM) | 0.125 (≈ 0.292 µM) | > 64 | > 64 |  |  |
| CCOc1cc(/C=C2\SC(=S)N(c3ccc(F)cc3)C2=O)ccc1O | 41 | 150 | > 200 | > 200 | > 200 |  |  |  |  |  |  |  |  |  |
| CCOc1cc(/C=C2\SC(=S)N(c3cccc(F)c3)C2=O)ccc1OC(=O)c1cccs1 | > 200 | > 200 | > 200 | > 200 | > 200 |  |  |  |  |  |  |  |  |  |
| CC1=CC(=O)/C(=C\N2C(=O)/C(=C/c3cccc(O)c3)SC2=S)C(=O)O1 | > 100 | > 100 | > 200 | > 200 | > 200 |  |  |  |  |  |  |  |  |  |
| CN(C)c1ccc(/C=C2\SC(=S)N(Cc3ccco3)C2=O)cc1 | > 100 | > 100 | > 200 | > 200 | > 200 |  |  |  |  |  |  |  |  |  |
| O=C1/C(=C/c2ccc(Cl)cc2Cl)SC(=S)N1Cc1ccco1 | > 100 | > 100 | > 200 | > 200 | > 200 |  |  |  |  |  |  |  |  |  |
| Cc1cc(Cl)ccc1-c1ccc(/C=C2\SC(=S)N(CC(=O)O)C2=O)o1 | 260 |  | 2.9 | > 200 | > 200 |  | 1 (≈ 2.54 µM) | 8 (≈ 20.3 µM) | 1 (≈ 2.54 µM) | 4 (≈ 10.2 µM) | > 64 | > 64 | 1.78 | 1.24 |
| COc1cccc(/C=C2\SC(=S)N(Cc3ccco3)C2=O)c1OC | > 100 | > 100 | > 200 | > 200 | > 200 |  |  |  |  |  |  |  |  |  |
| Cc1ccc(-c2ccc(/C=C3\SC(=S)N(CCCC(=O)O)C3=O)o2)c([N+](=O)[O-])c1 | > 100 | 5.7 | 3.2 | > 200 | > 200 |  |  |  |  |  |  |  |  |  |
| CC(=O)c1ccc(-c2ccc(/C=C3\SC(=S)N(c4ccccc4)C3=O)o2)cc1 | 85 | 32 | > 200 | > 200 | > 200 |  |  |  |  |  |  |  |  |  |
| O=C1/C(=C\c2cccc(O)c2O)SC(=S)N1Cc1ccco1 | > 100 | 5.3 | > 200 | > 200 | > 200 |  |  |  |  |  |  |  |  |  |
| O=C(O)CCCCCN1C(=O)/C(=C/c2ccc(-c3cc(Cl)ccc3Cl)o2)SC1=S | > 100 | 3.8 | 5.6 | > 200 | > 200 |  |  |  |  |  |  |  |  |  |
| CCOc1cccc(/C=C2\SC(=S)N(Cc3ccco3)C2=O)c1O | > 100 | > 100 | > 200 | > 200 | > 200 |  |  |  |  |  |  |  |  |  |
| CCN1C(=O)/C(=C/c2ccc(OC)cc2)SC1=S | > 100 | > 100 | > 200 | > 200 | > 200 |  |  |  |  |  |  |  |  |  |
| CN1C(=O)/C(=C/c2ccc(-c3cc(Cl)ccc3Cl)o2)SC1=S | > 200 | > 200 | > 200 | > 200 | > 200 |  |  |  |  |  |  |  |  |  |
